Results as given in ChEMBL document CHEMBL1135354, “Synthesis and activity of a novel class of tribasic macrocyclic antibiotics: the triamilides” (2002).
Values after ≈ are worked out from the molar mass of the structure shown.

Key:
Assay type in all cases: functional
[1] = system: Escherichia coli; assay: In vitro minimum inhibitory concentration required to inhibit growth of Escherichia coli.; conditions: Escherichia coli
Method in brief: (§1)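 Broth microdilution per NCCLS; E. coli 51A0150 (poultry lung) and P. multocida 59A0067 (turkey). Overnight BHI plate colonies suspended in saline to OD625 0.09 (0.5 McFarland), diluted 1:100 in BHI broth; final ~5×10^5 cfu/mL against 2-fold serial dilutions in BHI broth.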

[2] = system: Pasteurella multocida; assay: Effective dose required to inhibit Pasteurella multocida infection model in mouse by subcutaneous administration; conditions: Pasteurella multocida, sc; read-out: ED50
Method in brief: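 Mice infected intranasally with P. multocida (respiratory disease model); drug given subcutaneously 0.5 h post-infection at 5–80 mg/kg. ED50 derived from number of surviving mice 4 days after infection.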

[3] = system: Pasteurella multocida; assay: Minimum inhibitory concentration required to inhibit growth of Pasteurella multocida in vitro by microdilution method.; conditions: Pasteurella multocida; read-out: MIC; method in brief: as §1

| Structure (SMILES) | MIC [1] | ED50 [2] | MIC [3] |
| --- | --- | --- | --- |
| CC[C@H]1OC(=O)[C@H](C)[C@@H](O[C@H]2C[C@@](C)(OC)[C@](O)(CN3CCCC3)[C@H](C)O2)[C@H](C)[C@@H](O[C@@H]2O[C@H](C)C[C@H](N(C)C)[C@H]2O)[C@](C)(O)C[C@@H](C)CN[C@H](C)[C@@H](O)[C@]1(C)O | 0.2 µg/mL (≈ 0.244 µM) | < 10 mg/kg | 0.05 µg/mL (≈ 0.0611 µM) |
| CC[C@H]1OC(=O)[C@H](C)[C@@H](O[C@H]2C[C@@](C)(OC)[C@](O)(CN3CCCCC3)[C@H](C)O2)[C@H](C)[C@@H](O[C@@H]2O[C@H](C)C[C@H](N(C)C)[C@H]2O)[C@](C)(O)C[C@@H](C)CN[C@H](C)[C@@H](O)[C@]1(C)O | 0.39 µg/mL (≈ 0.469 µM) |  | 0.05 µg/mL (≈ 0.0601 µM) |
| CC[C@H]1OC(=O)[C@H](C)[C@@H](O[C@H]2C[C@@](C)(OC)[C@](O)(CNC(C)(C)C)[C@H](C)O2)[C@H](C)[C@@H](O[C@@H]2O[C@H](C)C[C@H](N(C)C)[C@H]2O)[C@](C)(O)C[C@@H](C)CN[C@H](C)[C@@H](O)[C@]1(C)O | 0.39 µg/mL (≈ 0.476 µM) | 9.6 mg/kg | 0.05 µg/mL (≈ 0.061 µM) |
| CCCCNC[C@]1(O)[C@H](C)O[C@@H](O[C@H]2[C@H](C)[C@@H](O[C@@H]3O[C@H](C)C[C@H](N(C)C)[C@H]3O)[C@](C)(O)C[C@@H](C)CN[C@H](C)[C@@H](O)[C@](C)(O)[C@@H](CC)OC(=O)[C@@H]2C)C[C@@]1(C)OC | 0.78 µg/mL (≈ 0.951 µM) | 17 mg/kg | 0.1 µg/mL (≈ 0.122 µM) |
| CC[C@H]1OC(=O)[C@H](C)[C@@H](O[C@H]2C[C@@](C)(OC)[C@](O)(CNC3CC3)[C@H](C)O2)[C@H](C)[C@@H](O[C@@H]2O[C@H](C)C[C@H](N(C)C)[C@H]2O)[C@](C)(O)C[C@@H](C)CN[C@H](C)[C@@H](O)[C@]1(C)O | 0.78 µg/mL (≈ 0.97 µM) | 15 mg/kg | 0.1 µg/mL (≈ 0.124 µM) |
| CC[C@H]1OC(=O)[C@H](C)[C@@H](O[C@H]2C[C@@](C)(OC)[C@](O)(CN)[C@H](C)O2)[C@H](C)[C@@H](O[C@@H]2O[C@H](C)C[C@H](N(C)C)[C@H]2O)[C@](C)(O)C[C@@H](C)CN[C@H](C)[C@@H](O)[C@]1(C)O | 6.25 µg/mL (≈ 8.18 µM) |  | 0.39 µg/mL (≈ 0.51 µM) |
| CC[C@H]1OC(=O)[C@H](C)[C@@H](O[C@H]2C[C@@](C)(OC)[C@@](O)(CN3CCCC3)[C@H](C)O2)[C@H](C)[C@@H](O[C@@H]2O[C@H](C)C[C@H](N(C)C)[C@H]2O)[C@](C)(O)C[C@@H](C)CN[C@H](C)[C@@H](O)[C@]1(C)O | 0.2 µg/mL (≈ 0.244 µM) | 7.3 mg/kg | 50 µg/mL (≈ 61.1 µM) |
| CC[C@H]1OC(=O)[C@H](C)[C@@H](O[C@H]2C[C@@](C)(OC)[C@@](O)(CNC(C)(C)C)[C@H](C)O2)[C@H](C)[C@@H](O[C@@H]2O[C@H](C)C[C@H](N(C)C)[C@H]2O)[C@](C)(O)C[C@@H](C)CN[C@H](C)[C@@H](O)[C@]1(C)O | 0.39 µg/mL (≈ 0.476 µM) | 14 mg/kg | 0.1 µg/mL (≈ 0.122 µM) |
| CC[C@H]1OC(=O)[C@H](C)[C@@H](O[C@H]2C[C@@](C)(OC)[C@@](O)(CSCCO)[C@H](C)O2)[C@H](C)[C@@H](O[C@@H]2O[C@H](C)C[C@H](N(C)C)[C@H]2O)[C@](C)(O)C[C@@H](C)CN[C@H](C)[C@@H](O)[C@]1(C)O | 1.56 µg/mL (≈ 1.89 µM) | 51 mg/kg | 0.2 µg/mL (≈ 0.242 µM) |
| CCCCCCNC[C@@]1(O)[C@H](C)O[C@@H](OC2[C@@H](C)C(=O)O[C@H](CC)[C@@](C)(O)[C@H](O)[C@@H](C)NC[C@H](C)C[C@@](C)(O)[C@H](O[C@@H]3O[C@H](C)C[C@H](N(C)C)[C@H]3O)[C@H]2C)C[C@@]1(C)OC (stereo partly drawn) | 0.78 µg/mL (≈ 0.92 µM) | > 80 mg/kg | 0.2 µg/mL (≈ 0.236 µM) |
| CC[C@H]1OC(=O)[C@H](C)[C@@H](O[C@H]2C[C@@](C)(OC)[C@@](O)(CNCCOC)[C@H](C)O2)[C@H](C)[C@@H](O[C@@H]2O[C@H](C)C[C@H](N(C)C)[C@H]2O)[C@](C)(O)C[C@@H](C)CN[C@H](C)[C@@H](O)[C@]1(C)O | 0.78 µg/mL (≈ 0.949 µM) | 9.5 mg/kg | < 0.1 µg/mL |
| CC[C@H]1OC(=O)[C@H](C)[C@@H](O[C@H]2C[C@@](C)(OC)[C@@](O)(CN(CCO)CCO)[C@H](C)O2)[C@H](C)[C@@H](O[C@@H]2O[C@H](C)C[C@H](N(C)C)[C@H]2O)[C@](C)(O)C[C@@H](C)CN[C@H](C)[C@@H](O)[C@]1(C)O | > 50 µg/mL |  | 3.13 µg/mL (≈ 3.67 µM) |
